Activity calls are given as the source filed them. The rule behind the calls is not given here.
Columns and labels:
Yellow fever virus [1] = assay: Antiviral activity against YFV Jimenez infected in Syrian golden hamster assessed as serum alanine aminotransferase at 100 mg/kg, ip bid for 7 days; assay type: functional; details: route intraperitoneal
Method in brief: (§1)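 YFV (Jimenez)-infected female hamsters were treated b.i.d. i.p. or p.o. Serum was drawn by ocular sinus at 6 dpi. ALT was read with a colorimetric kit adapted to microplates: substrate plus serum for 30 min at 37°C, then colour reagent and developer, absorbance at 505 nm. Values are IU/liter against saline controls.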

[2] = Selectivity index, ratio of CC50 for MDBK cells to […] for BVDV; assay type: functional
Yellow fever virus [3] = assay: Antiviral activity against YFV Jimenez infected in Syrian golden hamster assessed as survival of animal at 32 mg/kg, po for 7 days; assay type: functional, organism-based; design: dose 32 mg/kg
Yellow fever virus [4] = assay: Antiviral activity against YFV Jimenez infected in Syrian golden hamster liver assessed as mean day to death at 100 mg/kg/day, ip bid for 8 days administered after 4 day post-infection; assay type: functional; details: route intraperitoneal
Yellow fever virus [5] = assay: Antiviral activity against YFV Jimenez infected in Syrian golden hamster liver assessed as survival at 100 mg/kg/day, ip bid for 8 days administered after 1 day post-infection; assay type: functional, organism-based
Yellow fever virus [6] = assay: Antiviral activity against YFV Jimenez infected in Syrian golden hamster liver assessed as alanine aminotransferase at 100 mg/kg/day, ip bid for 8 days administered after 1 day post-infection; assay type: functional; details: route intraperitoneal; method in brief: as §1
Yellow fever virus [7] = assay: Antiviral activity against YFV Jimenez infected in Syrian golden hamster assessed as survival of animal at 10 mg/kg, ip bid for 7 days; assay type: functional; details: route intraperitoneal
Yellow fever virus [8] = assay: Antiviral activity against YFV Jimenez infected in Syrian golden hamster liver assessed as weight change at 100 mg/kg/day, ip bid for 8 days administered after 4 day post-infection; assay type: functional; details: route intraperitoneal
Yellow fever virus [9] = assay: Antiviral activity against YFV Jimenez infected in Syrian golden hamster liver treated 4 hrs before viral challenge assessed as mean day to death at 100 mg/kg/day, ip bid for 8 days; assay type: functional; details: route intraperitoneal
Yellow fever virus [10] = assay: Antiviral activity against YFV Jimenez infected in Syrian golden hamster assessed as survival of animal at 100 mg/kg, bid ip for 7 days; assay type: functional, organism-based; design: dose 100 mg/kg
Yellow fever virus [11] = assay: Antiviral activity against YFV Jimenez infected in Syrian golden hamster liver assessed as weight change at 100 mg/kg/day, ip bid for 8 days administered after 5 day post-infection; assay type: functional; details: route intraperitoneal
Syrian golden hamster [12] = assay: Toxicity in YFV infected Syrian golden hamster assessed as survival of animals at 32 mg/kg/day, ip bid for 7 days; assay type: organism-based, Mesocricetus auratus; design: route intraperitoneal; details: in vivo, 168 h
Method in brief: (§2)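 Female Syrian golden hamsters (~100 g), toxicity-control groups of three, sham-infected. Drug suspended in saline or 0.4% carboxymethyl cellulose, given i.p. b.i.d. 12 h apart from −4 h through 7 days. Mortality checked daily; weight taken at 0, 3 and 6 dpi, with change taken as 3-to-6 dpi difference.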

Yellow fever virus [13] = assay: Antiviral activity against YFV Jimenez infected in Syrian golden hamster assessed as mean day to death after 21 days post-infection at 10 mg/kg, ip bid for 7 days; assay type: functional; details: route intraperitoneal
Yellow fever virus [14] = assay: Antiviral activity against YFV Jimenez infected in Syrian golden hamster assessed as weight change at 100 mg/kg, po bid for 7 days; assay type: functional
Yellow fever virus [15] = assay: Antiviral activity against YFV Jimenez infected in Syrian golden hamster liver assessed as mean day to death at 100 mg/kg/day, ip bid for 8 days administered after 1 day post-infection; assay type: functional; details: route intraperitoneal
Syrian golden hamster [16] = assay: Toxicity in YFV infected Syrian golden hamster assessed as assessed as weight change at 100 mg/kg/day, ip bid for 7 days; assay type: organism-based, Mesocricetus auratus; design: route intraperitoneal; details: in vivo, 168 h; method in brief: as §2
Yellow fever virus [17] = assay: Antiviral activity against YFV Jimenez infected in Syrian golden hamster liver assessed as mean day to death at 100 mg/kg/day, ip bid for 8 days administered after 5 day post-infection; assay type: functional; details: route intraperitoneal
[18] = Selectivity index, ratio of CC50 for african green monkey CV1 cells to EC50 for YFV infected in CV1 cells; assay type: functional, CV-1
Method in brief: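 Jimenez hamster-adapted YFV at 10 CCID50/well on Vero or CV-1 monolayers; seven drug concentrations added 5–10 min before virus; 37°C for 6 days. CPE scored microscopically, then neutral red uptake (0.34% dye, 2 h, eluted and quantified). EC50 derived; CC50 from uninfected drug-treated cells; SI = CC50/EC50.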

Yellow fever virus [19] = assay: Antiviral activity against YFV Jimenez infected in Syrian golden hamster assessed as mean day to death after 21 days post-infection at 32 mg/kg, ip bid for 7 days; assay type: functional; details: route intraperitoneal
Yellow fever virus [20] = assay: Antiviral activity against YFV Jimenez infected in Syrian golden hamster assessed as weight change at 32 mg/kg, ip bid for 7 days; assay type: functional; details: route intraperitoneal
Yellow fever virus [21] = assay: Antiviral activity against YFV Jimenez infected in Syrian golden hamster assessed as mean day to death after 21 days post-infection at 100 mg/kg, po bid for 7 days; assay type: functional
Yellow fever virus [22] = assay: Antiviral activity against YFV Jimenez infected in Syrian golden hamster assessed as serum alanine aminotransferase at 100 mg/kg, po bid for 7 days; assay type: functional; method in brief: as §1
Yellow fever virus [23] = assay: Antiviral activity against YFV Jimenez infected in Syrian golden hamster liver treated 4 hrs before viral challenge assessed as weight change at 100 mg/kg/day, ip bid for 8 days; assay type: functional; details: route intraperitoneal
Yellow fever virus [24] = assay: Antiviral activity against YFV Jimenez infected in Syrian golden hamster liver assessed as alanine aminotransferase at 100 mg/kg/day, ip bid for 8 days administered after 4 day post-infection; assay type: functional; details: route intraperitoneal; method in brief: as §1
Yellow fever virus [25] = assay: Antiviral activity against YFV Jimenez infected in Syrian golden hamster assessed as serum alanine aminotransferase at 10 mg/kg, ip bid for 7 days; assay type: functional; details: route intraperitoneal; method in brief: as §1
Yellow fever virus [26] = assay: Antiviral activity against YFV Jimenez infected in Syrian golden hamster liver treated 4 hrs before viral challenge assessed as serum alanine aminotransferase at 100 mg/kg/day, ip bid for 8 days; assay type: functional; details: route intraperitoneal; method in brief: as §1
Syrian golden hamster [27] = assay: Toxicity in YFV infected Syrian golden hamster assessed as survival of animals at 100 mg/kg/day, ip bid for 7 days; assay type: organism-based, Mesocricetus auratus; design: route intraperitoneal; details: in vivo, 168 h; method in brief: as §2

NC(=O)c1nccn([C@@H]2O[C@H](CO)[C@@H](O)[C@H]2O)c1=O
Activity (Yellow fever virus [1]): 56 IU/L
Ratio CC50/EC50 [2]: 207
Activity (Yellow fever virus [3]): Active
Activity (Yellow fever virus [4]): 6 days
Activity (Yellow fever virus [5]): Active
Activity (Yellow fever virus [6]): 56 IU/L
Activity (Yellow fever virus [7]): 80%
Activity (Yellow fever virus [8]): -4.7 g
Activity (Yellow fever virus [9]): >21 days
Activity (Yellow fever virus [10]): Active
Activity (Yellow fever virus [11]): -6.9 g
Activity (Syrian golden hamster [12]): Non-toxic
Activity (Yellow fever virus [13]): 8 days
Activity (Yellow fever virus [14]): 6.3 g
Activity (Yellow fever virus [15]): >21 days
Activity (Syrian golden hamster [16]): 5.3 g
Activity (Yellow fever virus [17]): 7.4 days
Ratio CC50/EC50 [18]: 1
Activity (Yellow fever virus [19]): >21 days
Activity (Yellow fever virus [20]): 5.2 g
Activity (Yellow fever virus [21]): >21 days
Activity (Yellow fever virus [22]): 56 IU/L
Activity (Yellow fever virus [23]): 6 g
Activity (Yellow fever virus [24]): 108 IU/L
Activity (Yellow fever virus [25]): 174 IU/L
Activity (Yellow fever virus [26]): 58 IU/L
Activity (Syrian golden hamster [27]): Non-toxic
